# pIC50: −log10 of the molar value. Entries after “also recorded” stand apart in the source; their conditions may differ.
# What was measured:
# [1] = test system: p-cofilin in tumor biopsies; assay: p-cofilin in pre- and post-treatment tumor biopsies, Protein Simple WES assay; assay type: in vivo, human; conditions: 8 pre- and post-treatment biopsies
# Method in brief: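 Tumor biopsies were taken pre-dose and 24 h post-dose (cycle 1 day 15 or cycle 2 day 1) at 180 mg given thrice weekly. Phospho- and total cofilin were measured by capillary immunoassay (WES), normalized to GAPDH, and quantified as the area under the chemiluminescence peak. Phospho-cofilin was expressed as percent of pre-dose level.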
# [2] = test system: advanced solid tumors; assay: Clinical efficacy; assay type: in vivo, human; conditions: all dose levels
# Method in brief: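 Patients with metastatic solid tumors who had already received standard-of-care treatment took oral test compound three days a week (Mon-Wed-Fri) in 28-day cycles. Cohorts received flat doses from 5 to 300 mg, and one further cohort used intra-patient escalation from 120 to 180 to 240 mg.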
# [3] = assay type: in vivo; conditions: human, plasma, oral
# [4] = test system: ROCK 2; conditions: cited from earlier work
# [5] = test system: AKT3; conditions: cited from earlier work
# [6] = test system: p-GSK3β in platelet-rich plasma; assay: p-GSK3β; assay type: in vivo, human
# Method in brief: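 Blood was sampled at baseline and at 2, 6, 24 and 48 h after the run-in dose and after the cycle 2, day 1 dose. Platelet-rich plasma was prepared, and GSK3β Ser9 phosphorylation was measured by MSD electrochemiluminescent immunoassay. Results were expressed as percent of baseline, normalized to total GSK3β, and compared with predose by Dunnett's test.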
# [7] = test system: ROCK I; conditions: cited from earlier work
# [8] = test system: AKT1; conditions: cited from earlier work
# [9] = test system: patients with solid tumors; assay: First-in-human phase I dose escalation: safety and tolerability; assay type: in vivo
# Method in brief: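 The design was a rolling-six dose escalation across 5–300 mg in 8 cohorts, starting with a single run-in dose 7 days before cycle 1. Dosing was oral, Mon-Wed-Fri, in 28-day cycles. An added cohort escalated within each patient: one week at 120 mg, then 180 mg, then 240 mg during cycle 1. Toxicity was assessed weekly. Patients with hypertension on medication or abnormal fasting glucose were excluded.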
# [10] = test system: AKT2; conditions: cited from earlier work
# [11] = test system: p-MLC2 in tumor biopsies; assay: p-MLC2 in paired tumor biopsies by immunohistochemistry; assay type: in vivo, human; conditions: 180 mg dose level, 5 paired biopsies
# Method in brief: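 Fresh tumor biopsies were taken before and after treatment at 180 mg. Four-μm sections were heated at 60 °C for 20 min and retrieved in Tris pH 9 at 110 °C for 6 min. Staining used primary antibody 40 min at RT, biotinylated secondary 1:200, ABC-HRP amplification, VIP substrate and hematoxylin counterstain. Positive-cell detection used intensity scores 0–3, with a random-trees classifier separating tumor from stroma.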
# [12] = Cohort 9 120-180-240 mg (n=7), grade 1
smiles,measurement,setting,value
NC[C@@](O)(c1ccc(Cl)cc1)c1ccc(-c2cn[nH]c2)cc1 [AT13148],post-treatment biopsies showing a reduction of p-cofilin,[1]; 180 mg dose level,5/8
same,post-treatment biopsies with ≥50% (>50%) reduction of p-cofilin,[1]; 180 mg thrice a week,3/8
same,tumor response,[2],No complete or partial responses; also recorded: no clinical responses
same,half-life,[3],14.4 to 32.2 h
same,AUC,[3]; 180 mg,13.4 µM·h
same,Cmax,[3]; 180 mg,383 nM
same,pIC50,[4],8.40
same,pIC50,[5],7.30
same,change of p-GSK3β levels in platelet-rich plasma vs predose,"[6]; 300 mg, 2 - 6 hrs (legend: 2 - 24 hrs) after treatment, Dunnett's test",statistically significant reduction; also recorded: reduced; also recorded: transient reduction
same,change of p-GSK3β levels in platelet-rich plasma vs predose,[6]; doses lower than 300 mg,not significant
same,pIC50,[7],8.22
same,pIC50,[8],7.42
same,dose-limiting toxicity,[9]; 180 mg,skin rash; also recorded: maculopapular rash
same,dose-limiting toxicities,[9]; 240 mg,pneumonitis and elevated liver enzymes; also recorded: elevated transaminases and pneumonitis
same,dose-limiting toxicity,[9]; 300 mg,hypotension
same,most common (treatment related) side effects,[9]; 5 - 300 mg,"fatigue, nausea, headaches and hypotension; also recorded: hypotension, nausea, headache and fatigue"
same,"Anorexia, No. subjects","[9]; Cohort 1 5 mg (n=4), grade 1",1
same,"Nausea, No. subjects","[9]; Cohort 1 5 mg (n=4), grade 1",1
same,"Fatigue, No. subjects","[9]; Cohort 1 5 mg (n=4), grade 2",1
same,"Hypotension, No. subjects","[9]; Cohort 2 10 mg (n=5), grade 1",1
same,"Flushing, No. subjects","[9]; Cohort 8 300 mg (n=5), grade 1",1
same,"Headache, No. subjects","[9]; Cohort 8 300 mg (n=5), grade 1",3
same,"Nausea, No. subjects","[9]; Cohort 8 300 mg (n=5), grade 1",2
same,"Vomiting, No. subjects","[9]; Cohort 8 300 mg (n=5), grade 1",1
same,"Anorexia, No. subjects",[9]; [12],2
same,"Diarrhea, No. subjects",[9]; [12],2
same,"Fatigue, No. subjects",[9]; [12],2
same,"Hypotension, No. subjects",[9]; [12],2
same,"Nausea, No. subjects",[9]; [12],4
same,"Vomiting, No. subjects",[9]; [12],1
same,"Fatigue, No. subjects","[9]; Cohort 9 120-180-240 mg (n=7), grade 2",2
same,DLTs reported,[9]; Cohort 9 intra-patient dose escalation 120-180-240 mg,two DLTs (grade 3 pneumonitis at 240 mg and grade 3 rash at 180 mg)
same,"Anorexia, Total No. subjects",[9]; all cohorts (n = 51),7 (13.7%)
same,"Diarrhea, Total No. subjects",[9]; all cohorts (n = 51),7 (13.7%)
same,"Fatigue, Total No. subjects",[9]; all cohorts (n = 51),9 (17.6%)
same,"Flushing, Total No. subjects",[9]; all cohorts (n = 51),6 (11.8%)
same,"Headache, Total No. subjects",[9]; all cohorts (n = 51),12 (23.5%)
same,"Hypotension, Total No. subjects",[9]; all cohorts (n = 51),20 (39.2%)
same,"Nausea, Total No. subjects",[9]; all cohorts (n = 51),15 (29.4%)
same,"Vomiting, Total No. subjects",[9]; all cohorts (n = 51),7 (13.7%)
same,dose-limiting toxicities,[9]; dose doubling from 5 - 160 mg,no dose-limiting toxicities reported
same,time of occurrence of hypotension after dosing,[9]; in vivo,≤ 8 h
same,maximally tolerated dose,"[9]; orally on days 1, 3 and 5 of each week, 28-day cycles",180 mg
same,pIC50,[10],6.40
same,paired biopsies with reduction of p-MLC2 (H scores) post-treatment,[11],1/5

# — article PMC7611345 (Clinical cancer research : an official journal of the …, 2020)
